Results taken from paper PMC6748665 (Journal of Medicinal Chemistry, 2019).
Read-outs that look alike come from different tables or passages of the source.

Assays:
PaTrmD [1] = molecular target: T1, PaTrmD (Pseudomonas aeruginosa, UniProt Q9HXQ1); assay: TrmD inhibitor assay; assay type: biochemical; details: for reduction of enzyme inhibitory activity compared with the alkyl chain: ethylene glycol substituents
T1 sequence (Q9HXQ1 5-250): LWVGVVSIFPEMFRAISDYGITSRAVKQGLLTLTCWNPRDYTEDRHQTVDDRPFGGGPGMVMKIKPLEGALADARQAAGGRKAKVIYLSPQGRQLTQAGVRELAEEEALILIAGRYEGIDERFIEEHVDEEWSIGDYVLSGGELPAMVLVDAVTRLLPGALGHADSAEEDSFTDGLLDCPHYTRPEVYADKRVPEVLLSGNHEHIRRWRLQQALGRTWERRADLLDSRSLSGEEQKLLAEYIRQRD
How it was run: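 E. coli-expressed PaTrmD (IMAC and size-exclusion purified, 8 nM) was preincubated 15 min at ambient temperature with serially diluted inhibitor (0–500 μM). Reaction buffer was 50 mM Tris-HCl pH 8.0, 80 mM NaCl, 1 mM MgCl2, 0.5 mM DTT and 0.01% Triton X-100, with 2 μM SAM and 0.5 μM in vitro-transcribed tRNALeu(CAG). Reactions ran 45 min at 37 °C. SAH was detected by MTase-Glo luminescence against an SAH standard curve.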

SaTrmD = molecular target: T2, SaTrmD (Staphylococcus aureus, UniProt Q2FZ43); details: cited from earlier work
T2 sequence (Q2FZ43 1-245): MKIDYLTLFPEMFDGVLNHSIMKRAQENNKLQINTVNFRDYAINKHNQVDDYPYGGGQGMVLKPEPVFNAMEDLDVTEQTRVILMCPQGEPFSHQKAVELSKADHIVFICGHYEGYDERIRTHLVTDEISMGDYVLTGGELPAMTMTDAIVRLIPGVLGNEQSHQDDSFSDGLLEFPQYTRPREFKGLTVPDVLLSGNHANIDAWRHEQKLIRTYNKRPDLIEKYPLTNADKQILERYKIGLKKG

PaTrmD [2] = molecular target: T1, PaTrmD; assay: Surface plasmon resonance; assay type: binding; details: SPR
PaTrmD [3] = molecular target: T1, PaTrmD; assay: Thermal stability; assay type: binding
PaTrmD [4] = molecular target: T1, PaTrmD; details: ref 15 (Hill et al.); cited from earlier work
bacteria = details: in words; cited from earlier work
[5] = tested on: collection of Gram-positive and Gram-negative bacteria; assay: Single-dose; assay type: cell-based; details: against Gram-positive bacteria and mycobacteria; single dose 100 μM
[6] = PaTrmD, O^6-substituted thienopyrimidinones, NA = not active up to 50 μM

4-(Hexyloxy)-N-(4-((octylamino)methyl)benzyl)thieno[2,3-d]pyrimidine-5-carboxamide [Compound 44]
IC50 (PaTrmD [1]; [6]): > 50 µM

4-Methoxy-N-(4-(morpholinomethyl)benzyl)thieno[2,3-d]pyrimidine-5-carboxamide [Compound 45]
IC50 (PaTrmD [1]; [6]): > 50 µM

NC1CCN(Cc2ccc(CNC(=O)c3csc4nc[nH]c(=O)c34)cc2)CC1 [AZ51]
IC50 (SaTrmD): 1200 nM | faster on-rate (association rate) compared to SAH (PaTrmD [2]; PaTrmD): ~2 fold | slower off-rate (dissociation rate) compared to SAH (PaTrmD [2]; PaTrmD): ~30 fold | Tm higher than thermostabilization conferred by SAH (PaTrmD [3]): 17 °C | IC50 (PaTrmD [4]): 39 nM | antibacterial activity (bacteria): lacked antibacterial activity

O=C(NCc1ccc(CN2CCCCC2)cc1)c1csc2nc[nH]c(=O)c12 [Compound 9, 4-Oxo-N-(4-(piperidin-1-ylmethyl)benzyl)-3,4-dihydrothieno[2,3-d]pyrimidine-5-carboxamide]
reduction of inhibitory activity compared with AZ51 (PaTrmD [1]; PaTrmD): 6–16 fold

O=C(NCc1ccc(CN2CCOCC2)cc1)c1csc2nc[nH]c(=O)c12 [Compound 10, N-(4-(Morpholinomethyl)benzyl)-4-oxo-3,4-dihydrothieno[2,3-d]pyrimidine-5-carboxamide]
reduction of inhibitory activity compared with AZ51 (PaTrmD [1]; PaTrmD): 6–16 fold

O=C(NCc1ccc(CNCc2ccccc2)cc1)c1csc2nc[nH]c(=O)c12 [Compound 14, N-(4-((Benzylamino)methyl)benzyl)-4-oxo-3,4-dihydrothieno[2,3-d]pyrimidine-5-carboxamide]
TrmD inhibitory activity (in words) (PaTrmD [1]; PaTrmD): submicromolar activity

CCCCCCCCNCc1ccc(CNC(=O)c2csc3nc[nH]c(=O)c23)cc1 [Compound 15, N-(4-((Octylamino)methyl)benzyl)-4-oxo-3,4-dihydrothieno[2,3-d]pyrimidine-5-carboxamide]
IC50 (PaTrmD [1]): 0.02 ± 0.01 µM | increase of IC50 when tRNA concentration was increased (PaTrmD [1]; PaTrmD, tRNA competition assay, from 0.02 to 0.26 μM): 13 fold | higher binding affinity (KD) to PaTrmD compared with AZ51 (PaTrmD [2]): ~50 fold | growth inhibitory activity at 100 μM [5]: showed growth inhibitory activity

O=C(NCc1ccc(CNC2CCCCC2)cc1)c1csc2nc[nH]c(=O)c12 [Compound 16, N-(4-((Cyclohexylamino)methyl)benzyl)-4-oxo-3,4-dihydrothieno[2,3-d]pyrimidine-5-carboxamide]
TrmD inhibitory activity (in words) (PaTrmD [1]; PaTrmD): submicromolar activity

O=C(NCc1ccc(CNC23CC4CC(CC(C4)C2)C3)cc1)c1csc2nc[nH]c(=O)c12 [Compound 17, N-(4-((((3s,5s,7s)-Adamantan-1-yl)amino)methyl)benzyl)-4-oxo-3,4-dihydrothieno[2,3-d]pyrimidine-5-carboxamide]
TrmD inhibitory activity (in words) (PaTrmD [1]; PaTrmD): submicromolar activity

CCCCCCCCN(Cc1ccccc1)Cc1ccc(CNC(=O)c2csc3nc[nH]c(=O)c23)cc1 [Compound 20, N-(4-((Benzyl(octyl)amino)methyl)benzyl)-4-oxo-3,4-dihydrothieno[2,3-d]pyrimidine-5-carboxamide]
TrmD inhibitory activity (in words) (PaTrmD [1]; PaTrmD): nearly abolished

CCCCCCCCCCNCc1ccc(CNC(=O)c2csc3nc[nH]c(=O)c23)cc1 [Compound 23, N-(4-((Decylamino)methyl)benzyl)-4-oxo-3,4-dihydrothieno[2,3-d]pyrimidine-5-carboxamide]
growth inhibitory activity at 100 μM [5]: showed growth inhibitory activity

CCCCCCCCCCCCNCc1ccc(CNC(=O)c2csc3nc[nH]c(=O)c23)cc1 [Compound 24, N-(4-((Dodecylamino)methyl)benzyl)-4-oxo-3,4-dihydrothieno[2,3-d]pyrimidine-5-carboxamide]
growth inhibitory activity at 100 μM [5]: showed growth inhibitory activity

O=C(NCc1ccc(CNCCOCCO)cc1)c1csc2nc[nH]c(=O)c12 [Compound 25, N-(4-(((2-(2-Hydroxyethoxy)ethyl)amino)methyl)benzyl)-4-oxo-3,4-dihydrothieno[2,3-d]pyrimidine-5-carboxamide]
reduction of enzyme inhibitory activity compared with the alkyl chain (PaTrmD [1]; PaTrmD): 4–8 fold

CCOCCOCCNCc1ccc(CNC(=O)c2csc3nc[nH]c(=O)c23)cc1 [Compound 26, N-(4-(((2-(2-Ethoxyethoxy)ethyl)amino)methyl)benzyl)-4-oxo-3,4-dihydrothieno[2,3-d]pyrimidine-5-carboxamide]
reduction of enzyme inhibitory activity compared with the alkyl chain (PaTrmD [1]; PaTrmD): 4–8 fold

N-(4-((Benzylamino)methyl)benzyl)-4-methoxythieno[2,3-d]pyrimidine-5-carboxamide [Compound 39]
IC50 (PaTrmD [1]; [6]): > 50 µM

N-(4-((Benzylamino)methyl)benzyl)-4-propoxythieno[2,3-d]pyrimidine-5-carboxamide [Compound 40]
IC50 (PaTrmD [1]; [6]): > 50 µM

N-(4-((Octylamino)methyl)benzyl)-4-propoxythieno[2,3-d]pyrimidine-5-carboxamide [Compound 43]
IC50 (PaTrmD [1]; [6]): > 50 µM

N-(4-(Morpholinomethyl)benzyl)-4-propoxythieno[2,3-d]pyrimidine-5-carboxamide [Compound 46]
IC50 (PaTrmD [1]; [6]): > 50 µM
